Data from ChEMBL document CHEMBL1667806, “Synthesis and evaluation of anti-tubercular activity of new dithiocarbamate sugar derivatives” (2011).
In brackets after ≈: the same amount, converted by molar mass.

Assays:
[1] = test system: Staphylococcus aureus; experiment: Antimicrobial activity against Staphylococcus aureus; type: functional
[2] = test system: Mycobacterium avium; experiment: microbe, parasite or virus in culture; type: functional, Mycobacterium avium subsp. avium ATCC 25291; conditions: ATCC 2529
[3] = test system: Staphylococcus aureus; experiment: microbe, parasite or virus in culture; type: functional; conditions: 873
[4] = test system: Mycobacterium tuberculosis; experiment: Antimycobacterial activity against Mycobacterium tuberculosis H37Rv; type: functional
[5] = microbe, parasite or virus in culture; type: functional, Mycobacterium bovis BCG str. Tokyo 172; conditions: Mycobacterium tuberculosis variant bovis BCG
[6] = test system: Escherichia coli; experiment: Antimicrobial activity against Escherichia coli DH5alpha; type: functional; conditions: DH5[alpha]
[7] = microbe, parasite or virus in culture; type: functional, Mycobacterium avium subsp. hominissuis; conditions: Mycobacterium avium, 104
[8] = test system: Mycobacterium tuberculosis; experiment: Antimycobacterial activity against drug-sensitive Mycobacterium tuberculosis isolate 20; type: functional
Outline: (§1)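 MIC by broth dilution in Middlebrook 7H9 broth supplemented with albumin, dextrose and catalase.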

[9] = test system: Enterococcus faecalis; experiment: Antimicrobial activity against AGs-resistant Enterococcus faecalis ATCC 19433; type: functional
[10] = test system: Staphylococcus aureus; experiment: Antimicrobial activity against methicillin-resistant Staphylococcus aureus MF490; type: functional
[11] = test system: Mycobacterium tuberculosis; experiment: Antimycobacterial activity against drug-sensitive Mycobacterium tuberculosis isolate 7; type: functional; outline: as §1
[12] = test system: Mycobacterium tuberculosis; experiment: Antimycobacterial activity against drug-sensitive Mycobacterium tuberculosis isolate 3; type: functional; outline: as §1
[13] = test system: Pseudomonas aeruginosa; experiment: Antibacterial activity against drug-sensitive Pseudomonas aeruginosa PAO1; type: functional
[14] = test system: Mycobacterium tuberculosis; experiment: Antimycobacterial activity against drug-sensitive Mycobacterium tuberculosis isolate 16; type: functional; outline: as §1
[15] = test system: Escherichia coli; experiment: Antimicrobial activity against drug-sensitive Escherichia coli JM109; type: functional
[16] = test system: Klebsiella pneumoniae; experiment: Antibacterial activity against […] Klebsiella pneumoniae ATCC BAA-1705; type: functional
[17] = test system: Staphylococcus aureus; experiment: Antimicrobial activity against drug-sensitive Staphylococcus aureus RN4220; type: functional
[18] = test system: Mycobacterium tuberculosis; experiment: Antimycobacterial activity against drug-sensitive Mycobacterium tuberculosis isolate 12; type: functional; outline: as §1
[19] = test system: Mycobacterium tuberculosis; experiment: Antimycobacterial activity against drug-sensitive Mycobacterium tuberculosis isolate 9; type: functional; outline: as §1
[20] = test system: Mycobacterium tuberculosis; experiment: Antimycobacterial activity against drug-sensitive Mycobacterium tuberculosis isolate 1; type: functional
[21] = test system: Mycobacterium tuberculosis; experiment: Antimycobacterial activity against drug-sensitive Mycobacterium tuberculosis isolate 8; type: functional; outline: as §1
[22] = test system: Mycolicibacterium smegmatis; experiment: microbe, parasite or virus in culture; type: functional; conditions: JATA 64.01
[23] = test system: Mycobacterium tuberculosis; experiment: Antimycobacterial activity against drug-sensitive Mycobacterium tuberculosis isolate 15; type: functional; outline: as §1
[24] = test system: Mycobacterium tuberculosis; experiment: Antimycobacterial activity against drug-sensitive Mycobacterium tuberculosis isolate 5; type: functional; outline: as §1
[25] = test system: Mycobacterium tuberculosis; experiment: Antimycobacterial activity against drug-sensitive Mycobacterium tuberculosis isolate 18; type: functional; outline: as §1
[26] = test system: Mycobacterium tuberculosis; experiment: Antimycobacterial activity against drug-sensitive Mycobacterium tuberculosis isolate 4; type: functional; outline: as §1
[27] = test system: Mycobacterium tuberculosis; experiment: Antimycobacterial activity against drug-sensitive Mycobacterium tuberculosis isolate 14; type: functional; outline: as §1
[28] = test system: Mycobacterium tuberculosis; experiment: Antimycobacterial activity against drug-sensitive Mycobacterium tuberculosis isolate 19; type: functional; outline: as §1
[29] = test system: Mycobacterium tuberculosis; experiment: Antimycobacterial activity against drug-sensitive Mycobacterium tuberculosis isolate 11; type: functional; outline: as §1
[30] = test system: Mycobacterium tuberculosis; experiment: Antimycobacterial activity against drug-sensitive Mycobacterium tuberculosis isolate 10; type: functional; outline: as §1
[31] = test system: Staphylococcus aureus; experiment: Antimicrobial activity against drug-sensitive Staphylococcus aureus 209PJC-1; type: functional
[32] = test system: Mycobacterium tuberculosis; experiment: Antimycobacterial activity against drug-sensitive Mycobacterium tuberculosis isolate 2; type: functional; outline: as §1
[33] = test system: Mycobacterium tuberculosis; experiment: Antimycobacterial activity against drug-sensitive Mycobacterium tuberculosis isolate 13; type: functional; outline: as §1
[34] = test system: Mycobacterium tuberculosis; experiment: Antimycobacterial activity against drug-sensitive Mycobacterium tuberculosis isolate 6; type: functional; outline: as §1
[35] = test system: Mycobacterium tuberculosis; experiment: Antimycobacterial activity against drug-sensitive Mycobacterium tuberculosis isolate 17; type: functional; outline: as §1
[36] = test system: Enterococcus faecalis; experiment: Antimicrobial activity against AGs-resistant Enterococcus faecalis ATCC 19434; type: functional

Structure (SMILES): CO[C@H]1/C=C/O[C@@]2(C)Oc3c(C)c(O)c4c(O)c(c(/C=N/N5CCN(C)CC5)c(O)c4c3C2=O)NC(=O)/C(C)=C\C=C\[C@H](C)[C@H](O)[C@@H](C)[C@@H](O)[C@@H](C)[C@H](OC(C)=O)[C@@H]1C [RIFAMPIN]
- MIC [1]: 0.002 µg/mL (≈ 0.00243 µM)
- MIC [2]: < 0.05 µg/mL
- MIC [3]: 0.004 µg/mL (≈ 0.00486 µM)
- MIC [4]: 0.004 µg/mL (≈ 0.00486 µM)
- MIC [5]: 0.004 µg/mL (≈ 0.00486 µM)
- MIC [6]: 50 µg/mL (≈ 60.8 µM)
- MIC [7]: 0.25 µg/mL (≈ 0.304 µM)

Structure (SMILES): N.S=C(S)N1CCCC1 [PYRROLIDINE DITHIOCARBAMIC ACID, AMMONIUM SALT]
- MIC [1]: 12.5 µg/mL
- MIC [8]: 0.4 µg/mL
- MIC [9]: 32 µg/mL
- MIC [10]: 8 µg/mL
- MIC [11]: 0.4 µg/mL
- MIC [12]: 0.2 µg/mL
- MIC [13]: > 32 µg/mL
- MIC [14]: 0.2 µg/mL
- MIC [15]: > 32 µg/mL
- MIC [16]: > 32 µg/mL
- MIC [17]: 8 µg/mL
- MIC [18]: 0.2 µg/mL
- MIC [19]: 0.2 µg/mL
- MIC [20]: 0.2 µg/mL
- MIC [21]: 0.4 µg/mL
- MIC [22]: > 100 µg/mL
- MIC [2]: 3.13 µg/mL
- MIC [23]: 0.2 µg/mL
- MIC [3]: 12.5 µg/mL
- MIC [24]: 0.2 µg/mL
- MIC [25]: 0.2 µg/mL
- MIC [4]: 0.2 µg/mL
- MIC [26]: 0.2 µg/mL
- MIC [27]: 0.2 µg/mL
- MIC [5]: 0.4 µg/mL
- MIC [28]: 0.4 µg/mL
- MIC [29]: 0.2 µg/mL
- MIC [30]: 0.2 µg/mL
- MIC [31]: 8 µg/mL
- MIC [32]: 0.2 µg/mL
- MIC [33]: 0.4 µg/mL
- MIC [34]: 0.2 µg/mL
- MIC [35]: 0.2 µg/mL
- MIC [36]: 32 µg/mL
- MIC [6]: 12.5 µg/mL
- MIC [7]: 3.13 µg/mL

Structure (SMILES): C[C@@H](O)[C@H]1C(=O)N2C(C(=O)O)=C(SCCNC=N)C[C@H]12 [IMIPENEM ANHYDROUS]
- MIC [1]: 0.1 µg/mL (≈ 0.334 µM)
- MIC [3]: 0.1 µg/mL (≈ 0.334 µM)
- MIC [4]: 3.13 µg/mL (≈ 10.5 µM)
- MIC [5]: 3.13 µg/mL (≈ 10.5 µM)
- MIC [6]: 0.1 µg/mL (≈ 0.334 µM)

Structure (SMILES): CC1(C)S[C@@H]2[C@H](NC(=O)[C@H](N)c3ccccc3)C(=O)N2[C@H]1C(=O)O [AMPICILLIN]
- MIC [1]: 50 µg/mL (≈ 143 µM)
- MIC [3]: > 100 µg/mL
- MIC [4]: 12.5 µg/mL (≈ 35.8 µM)
- MIC [5]: 12.5 µg/mL (≈ 35.8 µM)
- MIC [6]: > 100 µg/mL

Structure (SMILES): CN(C)C(=S)S[C@@H]1O[C@H](CO)[C@@H](O)[C@H](O)[C@H]1N
- MIC [4]: 50 µg/mL (≈ 177 µM)

Structure (SMILES): CN[C@@H]1[C@H](O[C@H]2[C@H](O[C@H]3[C@H](O)[C@@H](O)[C@H](N=C(N)N)[C@@H](O)[C@@H]3N=C(N)N)O[C@@H](C)[C@]2(O)C=O)O[C@@H](CO)[C@H](O)[C@H]1O [STREPTOMYCIN]
- MIC [1]: 50 µg/mL (≈ 86 µM)
- MIC [2]: 3.13 µg/mL (≈ 5.38 µM)
- MIC [3]: > 100 µg/mL
- MIC [4]: 0.39 µg/mL (≈ 0.671 µM)
- MIC [5]: 0.2 µg/mL (≈ 0.344 µM)
- MIC [6]: 50 µg/mL (≈ 86 µM)
- MIC [7]: 1.56 µg/mL (≈ 2.68 µM)

Structure (SMILES): S=C([S-])N(c1c[nH]cn1)c1c[nH]cn1.[Na+]
- MIC [22]: > 100 µg/mL
- MIC [4]: 6.25 µg/mL
- MIC [5]: 12.5 µg/mL

Structure (SMILES): O=C(O)c1cn(C2CC2)c2cc(N3CCNCC3)c(F)cc2c1=O [CIPROFLOXACIN]
- MIC [1]: 0.2 µg/mL (≈ 0.604 µM)
- MIC [2]: 1.56 µg/mL (≈ 4.71 µM)
- MIC [4]: 0.39 µg/mL (≈ 1.18 µM)
- MIC [5]: 0.1 µg/mL (≈ 0.302 µM)
- MIC [7]: 0.39 µg/mL (≈ 1.18 µM)

Structure (SMILES): CCC(=O)N[C@@H]1[C@@H](O)[C@H](O)[C@@H](CO)O[C@H]1SC(=S)N(C)C
- MIC [4]: 50 µg/mL (≈ 148 µM)

Structure (SMILES): NC[C@H]1O[C@H](O[C@H]2[C@H](O)[C@@H](O[C@H]3O[C@H](CO)[C@@H](O)[C@H](N)[C@H]3O)[C@H](N)C[C@@H]2N)[C@H](O)[C@@H](O)[C@@H]1O [KANAMYCIN]
- MIC [1]: 12.5 µg/mL (≈ 25.8 µM)
- MIC [2]: 3.13 µg/mL (≈ 6.46 µM)
- MIC [3]: > 100 µg/mL
- MIC [4]: 1.56 µg/mL (≈ 3.22 µM)
- MIC [5]: 0.3 µg/mL (≈ 0.619 µM)
- MIC [6]: 12.5 µg/mL (≈ 25.8 µM)
- MIC [7]: 3.13 µg/mL (≈ 6.46 µM)

Structure (SMILES): CC(=O)N[C@@H]1[C@@H](O)[C@H](O)[C@@H](CO)O[C@H]1SC(=S)N(C)C
- MIC [1]: > 100 µg/mL
- MIC [2]: > 100 µg/mL
- MIC [3]: > 100 µg/mL
- MIC [4]: 25 µg/mL (≈ 77.1 µM)
- MIC [5]: 31.3 µg/mL (≈ 96.5 µM)
- MIC [6]: > 100 µg/mL
- MIC [7]: > 100 µg/mL
